Assay outcomes: PubChem, Broad Institute
Rows were chosen to be rich in hits. Some 5.8% of all compounds tested hit in one or more screens of this group.
KDM4C inh: inhibitors of GASC-1 (KDM4C) histone demethylase, primary screen, biochemical, single concentration HTS | Lysine-specific demethylase 4C (Homo sapiens), Q9H3R0 | GST-KDM4C 2-372, H3K9me3 peptide, LANCE TR-FRET | inhibition, % at 12.5 µM | 0.15% of 96,000 active | AID 720574, 2013;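 active = mean replicate inhibition above about 25%, with at least 55% of replicates also reaching it, limit read from the data, passing the limit was not always enough; inconclusive = only one of those two conditions met; inactive = neither condition met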
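System – N-terminal GST-fused human GASC-1 (KDM4C) fragment, residues 2-372 · Input – enzyme final amount 10 nM · Technique – LANCE TR-FRET, Eu antibody, ULight-streptavidin, EDTA, ex 340 nm, em 618/671 nm · Medium – HEPES buffer, pH 7.5, plus ascorbate · Incubation – enzyme reaction 30 min, then detection 60 min, both room temperature · Reagent – H3K9me3 peptide with Fe(II)/2OG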
Pf Dd2 growth: P. falciparum Dd2 growth inhibitors, primary screen, SYBR Green fluorescence, single dose replicates. 2.3% of 94,000 active. 72 h; active compounds read low. activity change, % at 10 µM; in the data active = activity change below about -80%; inconclusive = no clear call, values can overlap the other calls
IDH1 R132H inh: inhibitors of IDH1 R132H reductase, primary screen, biochemical, plate reader, single point. Isocitrate dehydrogenase [NADP] cytoplasmic (Homo sapiens), O75874. diaphorase/resazurin fluorescence, 60 min. inhibition, % at 10 µM. 0.18% of 70,000 active. AID 624101, 2012; in the data active = inhibition above about 34%; inconclusive = no clear call, values can overlap the other calls; inactive = below about 11%;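 also: 0% = DMSO and 100% = no enzyme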
Target sequence (O75874 whole entry R132H): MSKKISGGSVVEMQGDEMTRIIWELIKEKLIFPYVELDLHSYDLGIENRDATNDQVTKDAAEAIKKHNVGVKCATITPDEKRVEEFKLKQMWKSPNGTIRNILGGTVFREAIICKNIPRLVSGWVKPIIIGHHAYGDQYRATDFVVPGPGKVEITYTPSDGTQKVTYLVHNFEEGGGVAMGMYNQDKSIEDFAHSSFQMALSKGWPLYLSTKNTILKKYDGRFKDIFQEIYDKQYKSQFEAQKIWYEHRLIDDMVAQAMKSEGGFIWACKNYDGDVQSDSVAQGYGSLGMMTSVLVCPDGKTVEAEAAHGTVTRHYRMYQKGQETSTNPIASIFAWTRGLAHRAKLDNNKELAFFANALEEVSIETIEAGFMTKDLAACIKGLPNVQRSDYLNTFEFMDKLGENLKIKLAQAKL
T cruzi growth: T. cruzi intracellular proliferation inhibitors, primary screen, cell-based, beta-gal Tulahuen parasites, NIH3T3 host, luminescence; T. cruzi beta-gal in NIH3T3, GalScreen luminescence, 90 h; inhibition, % at 8.34 µM; 5.9% of 77,000 active;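 active = mean inhibition above about 93%, with at least 55% of replicates each passing it, limit read from the data, passing the limit was not always enough; inconclusive = only one of those two conditions holds; inactive = neither condition holds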
An asterisk follows results filed as active; ? = inconclusive; · = not tested or not shown.

SMILES	KDM4C inh	Pf Dd2 growth	IDH1 R132H inh	T cruzi growth
C[C@H]1CN([C@@H](C)CO)S(=O)(=O)c2ccc(/C=C/c3ccccc3)cc2O[C@H]1CN(C)C(=O)c1ccccc1	-2	?	-9	125*
COc1ccc(S(=O)(=O)N2CCC3(CC2)CN(Cc2ccncc2)[C@@H](CO)c2[nH]c4cc(OC)ccc4c23)cc1	1	-87*	·	·
C[C@H]1CN([C@@H](C)CO)C(=O)c2cc(NC(=O)Nc3ccc(C(F)(F)F)cc3)ccc2O[C@@H]1CN(C)Cc1ccc(C(=O)Nc2ccccc2N)cc1	0	-93*	0	-97
N#C[C@@H]1[C@@H](c2ccc(C#CC3CCCC3)cc2)[C@H](CO)N1C(=O)Cc1ccccn1	-3	-74	·	·
CC=Cc1ccc2n(c1=O)C[C@@H]1[C@@H](CO)[C@H](C(=O)N3CCc4ccccc4C3)[C@H]2N1Cc1ccccc1 (mixture of isomers)	0	-7	·	85
C[C@@H]1CN([C@H](C)CO)C(=O)c2cccc(NC(=O)NC3CCCCC3)c2O[C@@H]1CN(C)Cc1ccc(C(=O)Nc2ccccc2N)cc1	0	-84*	·	77
CC(C)(C)NC(=O)CSc1nnc(-c2ccccc2Cl)n1-c1ccccc1	·	·	0	·
COc1ccc(NC(=O)C(=O)NCc2cccnc2)cc1OC	·	·	0	·
COc1ccccc1NC(=O)Cn1cnc2scc(-c3cccc([N+](=O)[O-])c3)c2c1=O	·	·	0	·
CS(=O)(=O)N(CC(=O)Nc1ccccc1C(=O)O)c1cccc(Cl)c1	·	·	1	·
O=C(CCS(=O)(=O)c1ccc2ccccc2c1)Nc1ccccc1	·	·	1	·
CCCC(=O)N1CC2(CCN(C(=O)Nc3cccc(F)c3)CC2)c2c(n(C)c3cc(OC)ccc23)[C@H]1CO	-1	-86*	·	·
CC(C)NC(=O)N(C)C[C@H]1Oc2c(NC(=O)c3nc4ccccc4s3)cccc2C(=O)N([C@H](C)CO)C[C@H]1C	12	-83*	·	-16
CCCc1cn([C@@H]2C[C@@H]3O[C@H](CO)CC[C@@H]3O[C@@H]2CCc2ccc(-c3cccc(OC)c3)cc2)nn1	·	-87*	·	·
C[C@H](CO)N1C[C@H](C)[C@@H](CN(C)CC2CCCCC2)Oc2ccc(NC(=O)Nc3ccc4c(c3)OCO4)cc2CC1=O	0	-41	·	16
COc1ccc(NC(=O)N(C)C[C@@H]2OCCCC[C@H](C)Oc3ccc(NC(=O)Nc4ccc(C(F)(F)F)cc4)cc3C(=O)N([C@@H](C)CO)C[C@@H]2C)cc1	-2	-7	0	120*
COc1ccc(NC(=O)Nc2cccc3c2O[C@H](CN(C)Cc2ccc(C(=O)Nc4ccccc4N)cc2)[C@@H](C)CN([C@H](C)CO)C3=O)cc1	-1	-83*	·	·
COc1ccc2c3c(n(C)c2c1)[C@H](CO)N(C(=O)Nc1ccc(F)cc1)CC31CCN(Cc2cccnc2)CC1	0	-90*	·	·
COc1ccc(C#Cc2cnc3c(c2)C(=O)N([C@H](C)CO)C[C@H](C)[C@H](CN(C)S(=O)(=O)c2cccc(F)c2)O3)cc1OC	-4	-87*	·	53
COc1cc(NC(=O)CN(C)S(=O)(=O)c2cc(Cl)ccc2Cl)cc(OC)c1	·	·	0	·
Cc1nc(SCC(=O)N(c2ccccc2)c2ccccc2)n[nH]1	·	·	0	·
CCCCc1c(-c2ccc(O)cc2)[nH]c2nccnc12	·	·	2	·
CCn1c(SCC(=O)c2ccc(Br)cc2)nnc1-c1cccc(N)c1	·	·	1	·
COc1ccc2c3c([nH]c2c1)[C@@H](CO)N(Cc1ccccc1F)CC31CCN(C(=O)C2CCOCC2)CC1	0	-91*	·	·
Cc1ccc(S(=O)(=O)N(C)C[C@H]2OCCCC[C@H](C)Oc3ccc(NC(=O)C4CCCCC4)cc3C(=O)N([C@@H](C)CO)C[C@@H]2C)cc1	-1	-82*	1	26
SMILES	KDM4C inh	Pf Dd2 growth	IDH1 R132H inh	T cruzi growth
COc1ccc(NC(=O)C(C)N(c2cc(C)cc(C)c2)S(C)(=O)=O)c(OC)c1 (stereo unspecified)	·	·	0	·
C[C@@H]1CN([C@@H](C)CO)C(=O)Cc2cc(NS(=O)(=O)c3ccccc3)ccc2O[C@@H]1CN(C)Cc1ccc(C(=O)Nc2ccccc2N)cc1	-2	-88*	0	42
COc1ccc(NC(=O)N2CCCCN3[C@H](CO)[C@H](c4ccc(-c5ccccc5F)cc4)[C@@H]3C2)cc1	-1	-85*	·	30
CC1=CCC2C(=O)N(c3ccc(C4CCCCC4)cc3)C(=O)C2C1 (stereo unspecified)	·	·	1	·
COc1ccc(-c2ccccc2[C@H]2[C@@H](C#N)N(C(=O)C3CCC3)[C@H]2CO)cc1	-1	-3	·	·
CC(C)CC#Cc1ccc2c(c1)O[C@@H](CN(C)C(=O)c1ccccc1)[C@@H](C)CN([C@H](C)CO)S2(=O)=O	-6	-56	0	·
C[C@H](CO)N1C[C@H](C)[C@H](CN(C)S(=O)(=O)c2cccc(F)c2)OCc2ccccc2-c2c(n(C)c3ccccc23)C1=O	·	-91*	·	·
Cc1ccc(S(=O)(=O)CCSc2cccc(C(=O)Nc3ccccc3)c2)cc1	·	·	0	·
CCCC(=O)Nc1ccc2c(c1)OC[C@@H](C)N(Cc1cccc(F)c1)C[C@@H](C)[C@H](OC)CN(C)C2=O	2	-87*	-1	90
CCCc1cn(CC[C@H]2CC[C@H](NS(=O)(=O)c3ccc(-c4ccccc4)cc3)[C@@H](CO)O2)nn1	-1	-89*	-1	-32
C[C@H](CO)N1C[C@H](C)[C@H](CN(C)C(=O)C2CCC2)Oc2cc(-c3ccncc3)ccc2S1(=O)=O	3	-30	·	85
O=C(c1cccc(F)c1)N1CC(=O)N2[C@H](CO)[C@H](c3ccc(-c4cccnc4)cc3)[C@H]2C1	-1	-86*	·	·
O=C(CN1CCOCC1)N1CC[C@@H]2[C@@H](CO)Nc3ccc(-c4ccccc4F)cc3[C@@H]21	-1	-4	·	50
C[C@H]1CCCCO[C@@H](CN(C)CC2CCCCC2)[C@@H](C)CN([C@@H](C)CO)C(=O)c2cc(NC(=O)Nc3ccccc3)ccc2O1	-1	-83*	-1	90
C[C@H]1CN([C@@H](C)CO)C(=O)c2c(c3ccccc3n2C)-c2ccccc2CO[C@H]1CN(C)S(=O)(=O)c1ccc(Cl)cc1	0	-86*	-2	73
Cc1ccc(S(=O)(=O)N(C)C[C@H]2OCCCC[C@@H](C)Oc3ccc(NC(=O)C4CCCCC4)cc3C(=O)N([C@@H](C)CO)C[C@@H]2C)cc1	0	-76	·	41
COc1cc(NC(=O)C(C)Oc2ccc(Cl)cc2Cl)ccc1NC(=O)c1ccco1 (stereo unspecified)	·	·	1	·
Cc1ccc(NC(=O)CSc2nnc(C)n2-c2ccc(Cl)cc2)c(Br)c1	·	·	0	·
C[C@H]1CN([C@@H](C)CO)S(=O)(=O)c2ccc(C#CCN(C)C)cc2O[C@@H]1CN(C)S(=O)(=O)c1cccc(F)c1	3	-45	0	·
